# From ChEMBL document CHEMBL1139826, “Synthesis, biological activity, and SAR of antimycobacterial 2- and 8-substituted 6-(2-furyl)-9-(p-methoxybenzyl)purines” (Bioorg Med Chem, 2007)
# Experiments:
# [1] = Selectivity index, ratio of IC50 for Vero cells to MIC of Mycobacterium tuberculosis H37Rv; assay type: functional
# [2] = test system: Mycobacterium tuberculosis; test: Antimicrobial activity against Mycobacterial tuberculosis ATCC 27294 at […]; assay type: functional
# [3] = test system: Staphylococcus aureus; test: Antimicrobial activity against Staphylococcus aureus ATCC 25923; assay type: functional
# [4] = test system: Escherichia coli; test: Antimicrobial activity against Escherichia coli ATCC 25922; assay type: functional
# [5] = test system: Vero; test: Cytotoxicity against Vero cells; assay type: cell-based; details: Chlorocebus sabaeus
# How it was run: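 IC50 was measured in VERO mammalian cells, and only for compounds that met the M. tuberculosis MIC cutoff for follow-up. A selectivity index was then calculated as the VERO IC50 divided by the Mtb MIC.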
SMILES,Ratio [1],inhibition at […] [2],also measured
COc1ccc(Cn2cnc3c(-c4ccco4)ncnc32)cc1,>40 µg/mL,,
COc1ccc(Cn2cnc3c(-c4ccco4)nc(N(C)C)nc32)cc1,,34%,
COc1ccc(Cn2cnc3c(-c4ccco4)nc(Oc4ccccc4)nc32)cc1,,72%,
COc1ccc(Cn2cnc3c(-c4ccco4)nc(Cl)nc32)cc1,>26 µg/mL,,MIC [3]: > 32 µg/mL; MIC [4]: > 32 µg/mL
COc1ccc(Cn2cnc3c(-c4ccco4)nc(SC)nc32)cc1,3.9 µg/mL,,IC50 [5]: 3.05 µg/mL
